STK33 inh: inhibitors of purified STK33 kinase, primary screen, biochemical, ADP-Glo luminescence, homogeneous, cell-free | Serine/threonine-protein kinase 33 (Homo sapiens), Q9BYT3 | MBP phosphorylation | inhibition, % at 10 µM | 320,000 compounds, 0.073% hits;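 active means inhibition at or above 25%, using the most active replicate where run in duplicate; inactive means inhibition below 25%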
CDK5 p35 inh: inhibitors of human CDK5/p35 kinase, primary screen, biochemical, single concentration; Cyclin-dependent kinase 5 (Homo sapiens) + Cyclin-dependent kinase 5 activator 1 (Homo …; Recombinant CDK5/p35, ADP-Glo luminescence, 60 min; inhibition, % at 10 µM; 330,000 compounds, 0.01% hits;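 active means highest replicate inhibition of at least 50% and at least 75% of replicates reaching 50%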;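 further: plate controls were DMSO neutral control for no effect and GW8510 at 10 µM for full effect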
GSK3beta inhib: human GSK3beta kinase inhibitors, primary screen, biochemical, cell-free homogeneous, HTS; Glycogen synthase kinase-3 beta (Homo sapiens), P49841; GST-GSK3beta kinase, ADP-Glo luminescence, 60 min; stronger effect = lower value; activity score (negative = inhibition), % at 10 µM; 300,000 compounds, 0.038% hits;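 active means more than half of replicate wells score below -50%, meaning over 50% inhibition versus plate controls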;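 further: 0% = median DMSO wells and -100% = median GW8510 positive control wells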
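Assay system: GST-fused GSK3beta enzyme, cell-free / Medium: Tris pH 7.5 buffer with MgCl2, DTT, BSA, heparin / Also added: peptide substrate plus 25 µM ATP (final) / Compound: 10 µM single point / Timing: kinase reaction with compound 60 min at room temperature / Detection: ADP-Glo luminescence / Benchmarks: DMSO neutral wells and GW8510 at 20 µM as positive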
GSK3A inh: blockers of GSK3A enzyme activity – biochemical, luminescence, cell-free homogeneous, HTS, primary screen; 320,000 compounds, 0.1% hits; GSK-3 alpha kinase, ADP-Glo luminescence, 60 min; inhibition, % at 10 µM;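 active means more than half of replicates show inhibition above 20%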;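 further: GST-tagged GSK-3 alpha with peptide substrate and 25 µM ATP; 0% = DMSO neutral wells and 100% = GW8510 positive control wells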
Target sequence (P49840 whole entry, looked up): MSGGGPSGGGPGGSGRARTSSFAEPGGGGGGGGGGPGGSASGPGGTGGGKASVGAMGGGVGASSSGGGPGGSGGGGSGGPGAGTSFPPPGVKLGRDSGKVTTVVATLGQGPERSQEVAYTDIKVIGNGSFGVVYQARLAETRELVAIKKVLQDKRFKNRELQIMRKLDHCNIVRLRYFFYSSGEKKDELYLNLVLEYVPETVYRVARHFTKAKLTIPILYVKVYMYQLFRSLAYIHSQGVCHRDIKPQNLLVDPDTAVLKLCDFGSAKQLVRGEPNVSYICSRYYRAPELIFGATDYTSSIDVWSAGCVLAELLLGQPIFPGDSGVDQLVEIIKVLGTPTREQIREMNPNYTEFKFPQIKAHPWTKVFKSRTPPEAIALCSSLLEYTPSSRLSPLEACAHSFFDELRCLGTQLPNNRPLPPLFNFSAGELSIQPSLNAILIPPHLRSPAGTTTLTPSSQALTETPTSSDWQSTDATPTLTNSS
DYRK1A inh: rat Dyrk1A kinase inhibitors, primary screen, biochemical, single point, plate reader. Dual specificity tyrosine-phosphorylation-regulated kinase 1A (Rattus norvegicus), Q63470. ADP-Glo luminescence, NFATc1 peptide. inhibition, % at 12.5 µM. 310,000 compounds, 0.43% hits. AID 504441, 2011; in the data active means inhibition above about 50%;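 further: plate controls were vehicle with enzyme for no effect and no enzyme for full effect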
Dyrk1A artifact: ADP-Glo luciferase interference without Dyrk1A, dose response, artefact control for Dyrk1A inhibitor project, biochemical, luminescence, cherry-pick, set 02 | shares compounds with DYRK1A inh | ADP-Glo luciferase artifact assay, no Dyrk1A | AC50, µM (highest dose often 12 µM), for the others: top-dose activity change, negative = inhibition | 1,300 tested, under 10 active;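 active means fitted half-maximal dose AC50 no more than ten times the top valid tested dose, with luminescence dropping as dose rises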
Numbers without * were called inactive; · = not tested or not shown. Shown is part of a subset that was picked to be rich in hits.

SMILES	STK33 inh	CDK5 p35 inh	GSK3beta inhib	GSK3A inh	DYRK1A inh	Dyrk1A artifact
c1ccc2c(CSc3nnc(-c4ccncc4)o3)cccc2c1	-1.1	0.1	-25.7	32.9	25.0	·
CC[N+](C)(C)CC/C=C1/c2ccccc2Sc2ccc(Cl)cc21	-0.8	·	-5.4	-0.3	·	·
CC(NC(=O)C1C2C=CC(C2)C1C(=O)O)c1ccccc1 (centres undefined)	-1.1	-1.7	-2.4	1.2	-2.6	·
O=C(C1CC(=O)N(C2CCCC2)C1)N1CCN(c2ccc(F)cc2)CC1 (centres undefined)	·	1.6	-1.7	·	61.1*	8.5%
COC1=CC(=O)c2c(ccc3ncnc(N)c23)C1=O	·	3.6	·	·	51.3*	14.2%
O=c1cc(-c2ccccc2)oc2cc(O)c(O)c(O)c12	·	12.1	·	·	57.3*	10.4%
CC(=O)Nc1nonc1NC(C)=O	-2.2	1.0	0.3	-2.7	-1.2	·
Cc1noc(NS(=O)(=O)c2ccc(N/C=C\C(=O)c3ccc(Br)cc3)cc2)c1C	3.0	0.1	2.5	-1.9	63.0*	6.5%
CCOc1ccc(Cc2n[nH]c(=S)n2Cc2ccccc2)cc1	-0.4	1.3	2.1	0.0	-19.9	·
Cc1nc(NC2=NCN(Cc3cccnc3)CN2)nc2ccccc12	·	-3.4	·	·	2.3	·
O=C(CSCc1ccccc1Cl)NCCSc1ccccn1	-2.4	-1.0	2.2	-0.7	-4.8	·
NC(=S)Nc1ccc2cn[nH]c2c1	4.1	-0.2	-0.3	3.6	38.3	·
NC(=O)c1c(NC(=O)c2ccc(N3C(=O)CCC3=O)cc2)sc2c1CCCC2	5.8	4.1	·	0.6	59.8*	12.7%
O=C(O)c1ccc2c(c1)S(=O)(=O)c1cc(Cl)ccc1C2=O	-1.6	-1.3	·	74.4*	65.5*	7.5%
NC1=NC(=O)/C(=C/c2ccc(-c3ccc(S(N)(=O)=O)cc3)o2)S1	0.1	40.1	-2.0	64.9*	76.9*	13.1%
CN(C)CCNc1ccc(CO)c2sc3ccc(O)cc3c(=O)c12	·	1.4	·	·	76.7*	7.3%
O=c1oc2c(-c3cccc(F)c3)cc(O)cc2s1	2.2	-0.7	-2.0	1.9	65.3*	9.8%
COC(=O)/C=C1\SC(=Nc2ccc(Cl)c(Cl)c2)NC1=O	-0.7	-2.2	0.3	-2.8	0.6	·
O=[N+]([O-])c1cc(/C=N/O)ccc1N1CCCC1	13.5	-3.7	-52.3*	·	50.5*	9.0%
CCOC(=O)c1nnn(-c2nonc2N)c1-c1cccc2ccccc12	2.3	2.0	-5.3	11.9	-3.2	·
Cc1cc(C)nc(SCC(=O)c2ccc3c(c2)OCCO3)n1	0.5	1.6	0.3	-0.6	·	·
O=C(O)c1ccc(/C=N/Nc2cccc(C(F)(F)F)c2)cc1	-1.4	-0.2	·	·	9.1	·
c1cnc2ncc3sccc3c2c1	-1.0	0.1	4.1	2.1	59.2*	9.0%
C=C(C)c1cccc(C(C)(C)NC(=O)N2CCCC(C)C2)c1 (centres undefined)	-0.5	-2.9	3.6	-0.6	·	·
NC1=NC(=O)/C(=C\c2ccco2)S1	3.0	2.0	-0.6	2.9	47.4	·
SMILES	STK33 inh	CDK5 p35 inh	GSK3beta inhib	GSK3A inh	DYRK1A inh	Dyrk1A artifact
O=C1C(C=NCc2ccncc2)=C(O)c2ccccc21	1.5	2.6	4.2	2.0	65.9*	9.6%
O=C(O)c1ccc(/C=N/Nc2ccc(C(F)(F)F)cn2)cc1	·	56.9*	-41.7	·	54.0*	8.7%
Cc1ccc(Nc2nc(NCC3CCCO3)nc(N)c2[N+](=O)[O-])cc1C (centres undefined)	-1.1	·	0.5	3.4	4.4	·
O=C1[C@H]2[C@H](C=CC[C@H]2C(=O)N2CCOCC2)CCN1Cc1ccccc1	-0.3	0.3	2.2	-0.6	53.1*	9.8%
CC(=O)c1ccc(NC(=O)CSc2ccc(-c3sc(C)nc3C)nn2)cc1	0.8	-0.4	0.2	-0.8	-5.2	·
Cn1c(=O)c2c(nc(NCc3ccco3)n2CC(O)COc2ccccc2)n(C)c1=O (centres undefined)	-2.1	-0.8	0.1	1.7	56.5*	7.6%
COc1ccc(-c2cnnc(N/N=C/c3ccc(O)cc3)n2)cc1	0.3	-0.4	1.1	4.3	34.1	·
COc1nc(C)ccc1-c1noc(-c2ccccn2)n1	0.5	0.4	1.1	0.6	56.7*	8.4%
O=C(Nc1ccccc1)[C@@H]1CC=C[C@@H]2CCN(Cc3ccccc3)C(=O)[C@@H]21	0.7	-3.3	-2.1	-2.1	1.4	·
Cc1cc2nncn2c2ccccc12	1.3	1.4	1.0	-4.3	56.9*	9.3%
CC1=C(C(=O)Nc2cccc(C(=O)N3CCN(c4cccc(C(F)(F)F)c4)CC3)c2)SCCO1	-0.5	·	-2.1	-1.6	·	·
CCN(CC)C(=O)[C@H]1CC(CC(=O)NCCc2ccccn2)C(=O)N2CCc3c([nH]c4ccccc34)[C@]12C (some centres undefined)	1.3	-2.3	·	-1.1	-1.2	·
CC[C@]12c3[nH]c4cc(-c5ccco5)ccc4c3CCN1C(=O)[C@@H](CC(=O)NCc1ccco1)C[C@@H]2C(=O)N1CCN(C(=O)C2CC2)CC1	·	1.2	·	·	-7.3	·
COC(=O)c1c(-c2ccc(S(C)(=O)=O)cc2)sc2ccc(OC)cc12	0.0	1.1	·	-1.9	51.4*	9.8%
CS(=O)(=O)Nc1ccc(-c2cc(/C=C3\SC(N)=NC3=O)c[nH]c2=O)cc1	38.7*	8.4	-1.6	36.9	85.5*	7.7%
O=C(Nc1cccc(Cl)c1)Nc1nccs1	4.2	1.1	-2.1	13.2	58.6*	10.6%
CCc1ccccc1NC(=O)C1CCCN(S(=O)(=O)c2ccc3c(c2)CC(C)N3C(C)=O)C1 (centres undefined)	0.4	-0.2	-5.0	0.2	56.4*	7.8%
O=C(c1cccc(S(=O)(=O)N2CCCCC2)c1)N1CCOCC1	-1.7	0.4	2.6	-0.8	-7.7	·
O=C(CSc1nnc(Cn2nnc3ccccc32)o1)N(Cc1ccc(Cl)cc1)c1ccccc1	-0.6	-0.6	1.8	1.9	-1.7	·
COc1ccc2nc3c(cc2c1)c(NC(=O)c1cccs1)nn3CC(C)C	4.7	43.4	-92.0*	72.6*	89.4*	8.5%
CCCc1ccc(-c2cc(C(=O)NCCc3ccc(S(N)(=O)=O)cc3)c3ccccc3n2)cc1	3.0	-0.1	5.4	-1.8	·	·
COc1cc(/C=C2\SC(=Nc3ccccc3)NC2=O)cc(Cl)c1O	6.8	0.3	-4.2	7.1	51.5*	10.2%
O=C(Cc1ccc2c(c1)CCCC2)Nc1ccccc1Br	-0.9	-0.3	0.8	-6.1	1.3	·

Assay outcomes (PubChem)
